TNAP inh hiacc – TNAP (human) inhibition, high acceptor | P05186 | purified TNAP, CDP-star luminescence, 1 M DEA | inhibition, % at 20 µM | actives 0.03% (n = 200,000);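 active = over 50% inhibition of tissue-nonspecific alkaline phosphatase at 20 µM in the single-dose screen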;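 note: plate controls were DMSO wells for no effect and EDTA-quenched wells as full inhibition for full effect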
Target sequence (P05186 whole entry, looked up): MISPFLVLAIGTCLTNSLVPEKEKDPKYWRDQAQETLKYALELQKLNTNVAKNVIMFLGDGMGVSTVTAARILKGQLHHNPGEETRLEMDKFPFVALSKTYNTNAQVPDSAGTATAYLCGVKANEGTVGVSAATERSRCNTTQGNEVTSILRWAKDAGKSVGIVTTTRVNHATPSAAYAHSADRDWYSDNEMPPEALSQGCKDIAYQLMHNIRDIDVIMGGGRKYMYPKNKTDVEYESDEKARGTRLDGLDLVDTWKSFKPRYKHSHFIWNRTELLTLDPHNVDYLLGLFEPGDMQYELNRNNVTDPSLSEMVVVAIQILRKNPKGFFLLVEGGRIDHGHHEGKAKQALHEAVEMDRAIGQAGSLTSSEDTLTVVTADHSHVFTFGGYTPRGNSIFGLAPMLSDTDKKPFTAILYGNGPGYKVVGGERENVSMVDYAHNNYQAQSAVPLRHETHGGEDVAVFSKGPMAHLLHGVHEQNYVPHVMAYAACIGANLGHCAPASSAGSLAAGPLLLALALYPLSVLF
Arbovirus inh – arbovirus infection inhibition | actives 0.37% (n = 200,000) | inhibition, % at 10 µM | arbovirus infection cell-based antiviral screen | AID 1251; in the data active = inhibition above about 30%
TNAP act hi DEA – activators of human TNAP at high phosphate acceptor concentration | P05186 | purified TNAP, CDP-star luminescence, 1 M DEA, 30 min; active compounds read high; 0 = EDTA background, 1 = DMSO-only activity | activation factor at 20 µM | 200,000 tested, under 10 active | AID 1136;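 active = activation factor at least 2 at 20 µM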
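Test system – human TNAP · Doses – 20 µM single point · Incubation – 30 min, room temperature · Signal – luminescent substrate turnover signal · Read-out basis – activation factor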
TNAP inh no acc – inhibitors of human TNAP without phosphate acceptor | inhibition, % at 20 µM | purified TNAP, CDP-star luminescence, 30 min | actives 0.26% (n = 200,000);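 active = tissue-nonspecific alkaline phosphatase inhibition above about 50% at 20 µM in the single-dose screen, limit read from the data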;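 note: 0% = DMSO negative control and 100% = EDTA positive control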
WT yeast gro inh – growth inhibition of WT yeast, mitochondrial fusion screen. mitochondrial fusion phenotypic screen, WT strain. inhibition, % at 10 µM. actives 2.1% (n = 190,000); in the data active = inhibition above about 58%; tested in S. cerevisiae
An asterisk follows results filed as active. Sampled rows, rich in hits. Any-hit rate of the full collection: about 2.6%.

`Cc1cccc(C2(c3cccc(C)c3)CC2C(=O)NCC2CCCO2)c1` (stereo not given) gave TNAP inh hiacc -2.8, Arbovirus inh -5.2, TNAP act hi DEA 1, TNAP inh no acc -10.6 and WT yeast gro inh -1.4.
For Cn1cc(CN2CCCC(C(=O)c3nccn3C)C2)c(-c2cccc(Cl)c2)n1 (stereo not given) the results were TNAP inh hiacc -2.6, Arbovirus inh 6.3, TNAP act hi DEA 1, TNAP inh no acc -6.4 and WT yeast gro inh -4.7.
CCOCCCNC(=O)CSc1nc2nc(C)c(Cc3ccccc3)c(C)n2n1 was read as TNAP inh hiacc 3.6, Arbovirus inh 7.1, TNAP act hi DEA 1, TNAP inh no acc -2.5 and WT yeast gro inh -13.2.
`N/C(COc1ncn(-c2ccccc2)n1)=N\S(=O)(=O)c1ccc(Cl)cc1Cl` gave TNAP inh hiacc 47.8, Arbovirus inh -3.9, TNAP act hi DEA 0.5, TNAP inh no acc 63.2* and WT yeast gro inh 12.8.
COc1cc(/C=C2\SC(=S)N(Nc3ncc(C(F)(F)F)cc3Cl)C2=O)ccc1O was read as TNAP inh hiacc 47.7, Arbovirus inh -6.2, TNAP act hi DEA 0.5, TNAP inh no acc 43.3 and WT yeast gro inh 83.2*.
Screening Cc1cccc(C2(c3cccc(C)c3)CC2C(=O)Nc2ccc([N+](=O)[O-])cc2O)c1 (stereo not given) returned TNAP inh hiacc 11.2, Arbovirus inh -44.1, TNAP act hi DEA 0.9, TNAP inh no acc -1.0 and WT yeast gro inh 92.4*.
COc1ccc(C(=O)NC2CC(C)(C)Cc3occc32)cc1 (stereo not given) was read as TNAP inh hiacc 0.6, Arbovirus inh 3.1, TNAP act hi DEA 1, TNAP inh no acc -11.4 and WT yeast gro inh 5.6.
O=C(Oc1ccc2cc(Br)ccc2c1)N1CCCCCC1 was read as TNAP inh hiacc -1.9, Arbovirus inh -4.2, TNAP act hi DEA 1, TNAP inh no acc -3.5 and WT yeast gro inh 67.9*.
`CCSc1nnc(NC(=O)c2cccc(OCc3c(C)noc3C)c2)s1` gave TNAP inh hiacc -4.4, Arbovirus inh -4.5, TNAP act hi DEA 1, TNAP inh no acc -4.8 and WT yeast gro inh 8.0.
For COc1cc(C(=O)OCC(=O)NC2CCS(=O)(=O)C2)ccc1OCc1c(C)noc1C (stereo not given) the results were TNAP inh hiacc 1.1, Arbovirus inh -14.5, TNAP act hi DEA 1, TNAP inh no acc -6.6 and WT yeast gro inh -33.7.
CCn1c(SCC(=O)NC(C)(C)C)nnc1-c1ccccn1 was read as TNAP inh hiacc -1.0, Arbovirus inh 2.5, TNAP act hi DEA 1, TNAP inh no acc -13.6 and WT yeast gro inh -4.6.
`Cc1cc(OCCCCn2ccnc2)cc(C)c1Cl` gave TNAP inh hiacc 2.9, Arbovirus inh -21.3, TNAP act hi DEA 1, TNAP inh no acc -6.7 and WT yeast gro inh 76.2*.
O=C(COc1ccc(Cl)cc1Cl)NNC(=S)Nc1ccc(F)cc1 was read as TNAP inh hiacc 1.2, Arbovirus inh 11.2, TNAP act hi DEA 1, TNAP inh no acc 4.2 and WT yeast gro inh 61.7*.
`COc1cc(/C=N/NC(=O)CCc2ccccc2)ccc1O` gave TNAP inh hiacc -1.5, Arbovirus inh 8.2, TNAP act hi DEA 1, TNAP inh no acc -6.8 and WT yeast gro inh 70.2*.
CC(C)N(Cc1nc(-c2ccc(Cl)cc2)no1)Cc1nccn1C was read as TNAP inh hiacc -1.0, Arbovirus inh -0.1, TNAP act hi DEA 1, TNAP inh no acc 1.2 and WT yeast gro inh 21.0.
`CSc1ccc(S(=O)(=O)Nc2ccc(S(=O)(=O)Nc3ccc(C)cc3)cc2)cc1` gave TNAP inh hiacc 2.6, Arbovirus inh -32.5, TNAP act hi DEA 1, TNAP inh no acc -1.9 and WT yeast gro inh -3.8.
For FC(F)(F)c1cc(C(F)(F)F)c2ccc(N3CCN(c4ccc(Cl)cc4)CC3)nc2n1 the results were TNAP inh hiacc -6.1, Arbovirus inh -7.6, TNAP act hi DEA 1.1, TNAP inh no acc -10.2 and WT yeast gro inh 12.4.
O=S(=O)(Nc1cc(Cl)ccc1N1CCCCC1)c1cccs1 was read as TNAP inh hiacc -6.3, Arbovirus inh -0.6, TNAP act hi DEA 1.1, TNAP inh no acc -14.2 and WT yeast gro inh 59.8*.
`CCN(C(=O)c1cnc(N2CCN(c3ncccn3)CC2)c2ccccc12)c1cccc(Cl)c1` gave TNAP inh hiacc -0.5, Arbovirus inh -36.4, TNAP act hi DEA 1, TNAP inh no acc 3.1 and WT yeast gro inh 62.8*.
Screening Cc1nc(N/N=C/c2ccccn2)sc1C returned TNAP inh hiacc 5.0, Arbovirus inh -31.9, TNAP act hi DEA 0.9, TNAP inh no acc 10.0 and WT yeast gro inh 47.5.
Cc1cc(C)c(N2CCN(S(=O)(=O)N3CCCCCC3)CC2)c(C)c1 was read as TNAP inh hiacc -0.6, Arbovirus inh -11.0, TNAP act hi DEA 1, TNAP inh no acc 0.1 and WT yeast gro inh 60.7*.
For S=C(NCc1ccco1)Nc1ccc(Oc2ccccc2)cc1 the results were TNAP inh hiacc -2.4, Arbovirus inh -4.5, TNAP act hi DEA 1, TNAP inh no acc -22.2 and WT yeast gro inh 67.1*.
For N=C(N)c1ccc(OCCCCCOc2ccc(C(=N)N)cc2)cc1 the results were TNAP inh hiacc -1.1, Arbovirus inh -44.5, TNAP act hi DEA 1, TNAP inh no acc -15.7 and WT yeast gro inh 76.0*.
`O=C(NC1=NCCS1)C12CC3CC(CC(C3)C1)C2` gave TNAP inh hiacc -3.1, Arbovirus inh 1.7, TNAP act hi DEA 1, TNAP inh no acc -12.3 and WT yeast gro inh 13.4.
O=C1CN2C(=Nc3ccc(Cl)cc3C2c2ccccc2)CN1 (stereo not given) was read as TNAP inh hiacc -6.0, Arbovirus inh 16.3, TNAP act hi DEA 1.1, TNAP inh no acc -6.4 and WT yeast gro inh -7.8.
For CC1=NNC(=O)/C1=C\c1cn(-c2ccccc2)nc1-c1ccc(F)cc1 the results were TNAP inh hiacc 0.0, Arbovirus inh -30.3, TNAP act hi DEA 1, TNAP inh no acc -17.6 and WT yeast gro inh 89.5*.
COc1ccc(NC(=S)N(CCc2c(C)[nH]c3ccc(C)cc23)Cc2cccs2)cc1 was read as TNAP inh hiacc -0.5, Arbovirus inh -14.6, TNAP act hi DEA 1, TNAP inh no acc -5.2 and WT yeast gro inh 66.2*.
CC(=O)c1ccc(NC(=S)NC(C)c2ccc(Cl)cc2Cl)cc1 (stereo not given) was read as TNAP inh hiacc -4.5, Arbovirus inh -39.4, TNAP act hi DEA 1, TNAP inh no acc -3.0 and WT yeast gro inh 83.9*.
For Cc1nn(CC(O)Cn2cnc3c2c(=O)n(C)c(=O)n3C)c(C)c1Br (stereo not given) the results were TNAP inh hiacc -2.1, Arbovirus inh -2.0, TNAP act hi DEA 1, TNAP inh no acc -7.7 and WT yeast gro inh 6.2.
`O=C(Nc1ccc(N2CCOCC2)cc1)Nc1ccc(Cl)c(Cl)c1` gave TNAP inh hiacc -3.5, Arbovirus inh -8.3, TNAP act hi DEA 1, TNAP inh no acc -10.1 and WT yeast gro inh 22.1.
Screening Brc1ccc(/C=N/Nc2ccc3ccccc3n2)cc1 returned TNAP inh hiacc -2.6, Arbovirus inh 1.7, TNAP act hi DEA 1, TNAP inh no acc -12.0 and WT yeast gro inh 60.0*.

High-throughput results: PubChem BioAssay, several laboratories
